Assay results: ChEMBL document CHEMBL3867488 (ACS Med Chem Lett, 2016)

Assays:
[1] = target: T1, Oxysterols receptor LXR-beta (Homo sapiens, UniProt P55055); experiment: Agonist activity at human LXR-beta expressed in African green monkey CV1 cells measured after 18 to 20 hrs by luciferase reporter gene assay; format: cell-based, CV-1
T1 sequence (P55055 whole entry): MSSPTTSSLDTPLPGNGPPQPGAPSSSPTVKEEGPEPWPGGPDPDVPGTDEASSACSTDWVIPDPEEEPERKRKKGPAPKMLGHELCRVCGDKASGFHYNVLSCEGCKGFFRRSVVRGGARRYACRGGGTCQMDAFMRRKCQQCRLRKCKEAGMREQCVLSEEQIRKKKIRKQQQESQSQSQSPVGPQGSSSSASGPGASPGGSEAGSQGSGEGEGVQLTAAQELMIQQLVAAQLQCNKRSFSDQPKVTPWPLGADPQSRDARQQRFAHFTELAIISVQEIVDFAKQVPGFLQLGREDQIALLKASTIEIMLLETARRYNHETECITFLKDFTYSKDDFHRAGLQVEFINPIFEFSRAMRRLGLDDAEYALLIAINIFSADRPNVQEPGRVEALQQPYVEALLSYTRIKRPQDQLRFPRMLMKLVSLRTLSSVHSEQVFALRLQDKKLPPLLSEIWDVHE

[2] = target: Retinoic acid receptor RXR-alpha/oxysterols receptor LXR-beta (Homo sapiens, UniProt P55055); experiment: Displacement of [3H]-24,25-epoxycholesterol from human LXRbeta/RXRalpha expressed in baculovirus infected Sf9 cells by scintillation proximity analysis
How it was run: (§1)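 Binding affinity measured using full-length LXRα–RXRα and LXRβ–RXRα heterodimers.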

[3] = target: T2, Oxysterols receptor LXR-alpha (Homo sapiens, UniProt Q13133); experiment: Agonist activity at human LXR-alpha expressed in African green monkey CV1 cells measured after 18 to 20 hrs by luciferase reporter gene assay relative to pan agonist 1-(2,4-difluorobenzyl)-2-oxo-6-(4-phenoxyphenyl)-4-(trifluoromethyl)-1,2-dihydropyridine-3-carbonitrile; format: cell-based; settings: CV-1, human; read-out: Efficacy
T2 sequence (Q13133 whole entry): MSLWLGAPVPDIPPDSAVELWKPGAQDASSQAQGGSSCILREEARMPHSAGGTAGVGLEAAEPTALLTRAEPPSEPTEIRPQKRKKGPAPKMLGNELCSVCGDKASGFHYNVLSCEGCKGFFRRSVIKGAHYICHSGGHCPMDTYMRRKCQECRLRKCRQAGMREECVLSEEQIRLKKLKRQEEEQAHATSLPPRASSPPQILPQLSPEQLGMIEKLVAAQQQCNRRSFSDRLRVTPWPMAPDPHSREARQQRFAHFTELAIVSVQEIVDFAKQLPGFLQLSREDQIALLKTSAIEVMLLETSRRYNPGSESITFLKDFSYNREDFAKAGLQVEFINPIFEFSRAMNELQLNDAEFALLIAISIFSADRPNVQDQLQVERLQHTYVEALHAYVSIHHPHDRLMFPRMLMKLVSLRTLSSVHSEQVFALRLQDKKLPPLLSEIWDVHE

[4] = target: T2, Oxysterols receptor LXR-alpha; experiment: Agonist activity at human LXR-alpha expressed in African green monkey CV1 cells measured after 18 to 20 hrs by luciferase reporter gene assay; format: cell-based, CV-1
[5] = target: T3, Oxysterols receptor LXR-beta (Homo sapiens) (UniProt P55055); experiment: Agonist activity at LXR-beta in human HeLa cells assessed as induction of ABCA1 by beta-galactosidase/luciferase reporter gene assay relative to control; format: cell-based
T3 sequence (whole entry): T1 sequence (P55055 whole entry)
How it was run: (§2)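 HeLa cells carrying endogenous LXRα and LXRβ receptors, transfected with an ABCA1 LXREx3 reporter construct; agonist-driven reporter induction measured.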

[6] = target: Retinoic acid receptor RXR-alpha/oxysterols receptor LXR-alpha (Homo sapiens, UniProt Q13133); experiment: Displacement of [3H]-24,25-epoxycholesterol from human LXRalpha/RXRalpha expressed in baculovirus infected Sf9 cells by scintillation proximity analysis; how it was run: as §1
[7] = target: T3, Oxysterols receptor LXR-beta (Homo sapiens); experiment: (§3) Agonist activity at LXR-beta in human whole blood assessed as ABCA1 gene induction by measuring ABCA1 mRNA level after 4 hrs by SYBR-Green dye-based Q-PCR analysis relative to pan agonist 2-(4-(5-(5-cyano-1-(2,4-difluorobenzyl)-6-oxo-4-(trifluoromethyl)-1,6-dihydropyridin-2-yl)thiophen-2-yl)-3-methylphenyl)acetic acid; format: tissue-based
[8] = target: T3, Oxysterols receptor LXR-beta (Homo sapiens); experiment: Agonist activity at human LXR-beta expressed in African green monkey CV1 cells measured after 18 to 20 hrs by luciferase reporter gene assay relative to pan agonist 1-(2,4-difluorobenzyl)-2-oxo-6-(4-phenoxyphenyl)-4-(trifluoromethyl)-1,2-dihydropyridine-3-carbonitrile; format: cell-based; settings: CV-1
[9] = Half life in cynomolgus monkey at 0.2 mg/kg, iv administered as cassette dose by LC/MS/MS analysis; format: ADME, organism-based, Macaca fascicularis; settings: in vivo
[10] = target: T1, Oxysterols receptor LXR-beta; experiment: Agonist activity at LXR-beta in human HeLa cells assessed as induction of ABCA1 by beta-galactosidase/luciferase reporter gene assay; format: cell-based; how it was run: as §2
[11] = target: T1, Oxysterols receptor LXR-beta; experiment: Agonist activity at LXR-beta in human whole blood assessed as ABCA1 gene induction by measuring ABCA1 mRNA level after 4 hrs by SYBR-Green dye-based Q-PCR analysis; format: tissue-based
[12] = Clearance in cynomolgus monkey at 0.2 mg/kg, iv administered as cassette dose by LC/MS/MS analysis; format: ADME, organism-based, Macaca fascicularis; settings: in vivo
[13] = target: Alpha-1-acid glycoprotein 1 (Homo sapiens, UniProt P02763); experiment: Binding affinity to human alpha-1-AGP at 1 uM measured after 4 hrs by equilibrium dialysis method relative to control; format: ADME; settings: for fraction unbound at 4 h, 1 µM: human alpha-1-acid glycoprotein, read-out: PB; for PB: isolated protein, 4 h, 1 µM
[14] = target: Albumin (Homo sapiens, UniProt P02768); experiment: Binding affinity to human serum albumin at 1 uM measured after 4 hrs by equilibrium dialysis method relative to control; format: ADME; settings: for PB: isolated protein, 4 h, 1 µM
[15] = Half life in cynomolgus monkey at 0.25 mg/kg, iv administered as 10 mins infusion by LC/MS/MS analysis; format: ADME, organism-based, Macaca fascicularis; settings: in vivo
How it was run: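 Cynomolgus monkey intravenous PK, with n = 2 animals at the 0.25 mg/kg dose. Plasma clearance (mL/min/kg) and terminal t1/2 (h) derived from the plasma concentration–time profile.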

[16] = target: T1, Oxysterols receptor LXR-beta; experiment: Agonist activity at LXR-beta in human whole blood assessed as ABCG1 gene induction by measuring ABCA1 mRNA level after 4 hrs by SYBR-Green dye-based Q-PCR analysis; format: tissue-based
[17] = target: T3, Oxysterols receptor LXR-beta (Homo sapiens); experiment: as §3, with “as ABCG1” for “as ABCA1”; format: tissue-based
[18] = Half life in cynomolgus monkey at 1 mg/kg, iv administered as 10 mins infusion by LC/MS/MS analysis; format: ADME, organism-based, Macaca fascicularis; settings: in vivo
[19] = Half life in human plasma; format: ADME, cell-free
How it was run: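 Human plasma half-life was obtained from a clinical single ascending dose PK study.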

[20] = Binding affinity to dog alpha-1-AGP at 1 uM measured after 4 hrs by equilibrium dialysis method relative to control; format: ADME, Canis lupus familiaris; settings: dog alpha-1-acid glycoprotein, read-out: PB (converted)
[21] = target: T4, Alpha-1-acid glycoprotein (Rattus norvegicus, UniProt P02764); experiment: Binding affinity to rat alpha-1-AGP at 1 uM measured after 4 hrs by equilibrium dialysis method relative to control; format: ADME; settings: rat alpha-1-acid glycoprotein, read-out: PB (converted)
T4 sequence (P02764 whole entry): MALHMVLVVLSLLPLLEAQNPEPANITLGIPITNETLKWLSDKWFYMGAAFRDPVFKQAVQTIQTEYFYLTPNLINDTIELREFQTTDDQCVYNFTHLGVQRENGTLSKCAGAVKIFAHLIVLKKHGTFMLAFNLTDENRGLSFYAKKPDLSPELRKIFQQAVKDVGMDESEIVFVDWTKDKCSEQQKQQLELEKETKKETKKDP

Chain of Alpha-1-acid glycoprotein 1 (P02763 whole entry): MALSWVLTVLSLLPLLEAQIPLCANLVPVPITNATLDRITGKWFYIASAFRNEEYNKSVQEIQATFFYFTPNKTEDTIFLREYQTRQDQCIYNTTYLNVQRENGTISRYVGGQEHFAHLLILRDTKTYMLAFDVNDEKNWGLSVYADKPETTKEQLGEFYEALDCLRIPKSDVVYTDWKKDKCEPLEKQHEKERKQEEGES
Chain of Albumin (P02768 whole entry, the tested form may be a part): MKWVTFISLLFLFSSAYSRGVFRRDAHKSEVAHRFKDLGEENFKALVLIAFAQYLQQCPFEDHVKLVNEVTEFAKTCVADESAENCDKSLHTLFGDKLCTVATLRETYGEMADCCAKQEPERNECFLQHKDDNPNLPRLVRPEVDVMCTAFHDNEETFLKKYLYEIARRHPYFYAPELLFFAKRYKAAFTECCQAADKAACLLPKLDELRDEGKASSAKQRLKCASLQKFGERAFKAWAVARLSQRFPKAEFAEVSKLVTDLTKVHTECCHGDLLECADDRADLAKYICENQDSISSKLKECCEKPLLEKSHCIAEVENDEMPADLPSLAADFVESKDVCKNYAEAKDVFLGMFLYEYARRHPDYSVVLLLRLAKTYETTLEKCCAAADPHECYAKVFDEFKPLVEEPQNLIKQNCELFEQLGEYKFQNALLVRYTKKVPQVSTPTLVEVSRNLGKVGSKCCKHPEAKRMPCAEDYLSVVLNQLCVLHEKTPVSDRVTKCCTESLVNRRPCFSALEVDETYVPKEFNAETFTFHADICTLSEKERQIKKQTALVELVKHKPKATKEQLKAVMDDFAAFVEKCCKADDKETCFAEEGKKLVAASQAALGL
Chain of Retinoic acid receptor RXR-alpha/oxysterols receptor LXR-alpha (P19793 whole entry, one chain of several): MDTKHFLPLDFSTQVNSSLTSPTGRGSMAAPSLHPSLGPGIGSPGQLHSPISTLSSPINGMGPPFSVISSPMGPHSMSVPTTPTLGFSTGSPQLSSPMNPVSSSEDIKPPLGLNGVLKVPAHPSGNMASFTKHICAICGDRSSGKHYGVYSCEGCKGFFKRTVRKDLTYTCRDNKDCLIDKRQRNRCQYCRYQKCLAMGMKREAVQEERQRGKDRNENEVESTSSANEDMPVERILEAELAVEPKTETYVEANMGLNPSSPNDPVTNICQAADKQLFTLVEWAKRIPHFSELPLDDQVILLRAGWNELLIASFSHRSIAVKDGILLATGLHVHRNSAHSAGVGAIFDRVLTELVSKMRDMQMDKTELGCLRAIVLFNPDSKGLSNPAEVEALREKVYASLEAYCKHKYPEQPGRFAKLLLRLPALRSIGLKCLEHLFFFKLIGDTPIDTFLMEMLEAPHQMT
Chain of Retinoic acid receptor RXR-alpha/oxysterols receptor LXR-beta (P19793 whole entry, one chain of several): as above

Compound | EC50 [1] [nM] | Ki [2] [nM] | Emax [3] [%] | EC50 [4] [nM] | Efficacy [5] [%] | Ki [6] [nM] | Efficacy [7] [%] | Efficacy [8] [%] | EC50 [10] [nM] | EC50 [11] [nM] | also measured
CC(O)c1ccc(-c2ccc(-n3cc(C(C)(C)O)nc3C(C)(C)c3ccccc3Cl)cc2)cc1S(C)(=O)=O (configuration not stated) | 220 | 40 | 47 | 120 | 68 | 180 | 47 | 93 | 21 | 870 | half-life [9]: 5.5 h; clearance [12]: 5.6 mL/min/kg
CC(C)(O)c1cn(-c2ccc(-c3cc(F)c(CO)c(S(C)(=O)=O)c3)cc2)c(Cc2c(Cl)cccc2Cl)n1 | 140 | 11 | 17 | 69 | 43 | 75 | 51 | 54 | 5 | 42 | 
CC(C)(O)c1cn(-c2ccc(-c3cc(F)c(CO)c(S(C)(=O)=O)c3)cc2F)c(C(C)(C)c2ccccc2Cl)n1 | 50 | 18 | 25 | 57 | 29 | 9 | 35 | 79 | 2 | 46 | 
CC(C)(O)c1cn(-c2ccc(-c3cccc(S(C)(=O)=O)c3)cc2)c(C(C)(C)c2c(Cl)cccc2Cl)n1 | 170 | 11 | 20 | 99 | 42 | 16 | 32 | 41 | 18 | 380 | fraction unbound at 4 h, 1 µM [13]: 0.004 to 0.01; PB [14]: 97.9%
CC(C)(O)c1cn(-c2ccc(-c3cc(F)c(CO)c(S(C)(=O)=O)c3)cc2)c(C(C)(C)c2ccccc2Cl)n1 | 72 | 10 | 29 | 76 | 43 | 53 | 47 | 83 | 8 | 57 | PB [13]: 86.6%; PB [14]: 95.5%; half-life [9]: 5.6 h; clearance [12]: 8.4 mL/min/kg
CC(C)(O)c1cn(-c2ccc(-c3ccc(CO)c(S(C)(=O)=O)c3)cc2)c(C(C)(C)c2ccccc2Cl)n1 | 170 | 13 | 46 | 110 | 56 | 74 | 46 | 74 | 12 | 300 | PB [13]: 90.2%; PB [14]: 96.1%
CC(C)(O)c1cn(-c2ccc(-c3ccc(CO)c(S(C)(=O)=O)c3)cc2)c(Cc2ccccc2Cl)n1 | 60 | 5 | 39 | 100 | 54 | 31 | 72 | 50 | 9 | 300 | t1/2 [15]: 0.8 h
CC(C)(O)c1cn(-c2ccc(-c3cc(F)c(CO)c(S(C)(=O)=O)c3)cc2)c(C(C)(C)c2c(Cl)cccc2Cl)n1 | 42 | 6 | 25 | 30 | 23 | 38 | 43 | 72 | 3 | 15 | 
CC(C)(O)c1cn(-c2ccc(-c3cc(F)c(CO)c(S(C)(=O)=O)c3)cc2F)c(C(C)(C)c2c(F)cccc2Cl)n1 | 20 | 14 | 15 | 11 | 30 | 70 | 33 | 86 | 1 | 41 | 
CC(c1c(Cl)cccc1Cl)c1nc(C(C)(C)O)cn1-c1ccc(-c2cc(F)c(CO)c(S(C)(=O)=O)c2)cc1F (configuration not stated) | 25 | 13 | 18 | 12 | 9 | 17 | 17 | 67 | 2 | 23 | 
CC(C)(O)c1cn(-c2ccc(-c3cccc(S(C)(=O)=O)c3)cc2)c(C(C)(C)c2ccccc2Cl)n1 [BMS-779788] |  |  | 38 | 220 | 50 |  | 55 |  | 33 | 1200 | EC50 [16]: 1100 nM; fraction unbound at 4 h, 1 µM [13]: 0.001; Efficacy [17]: 60%; fraction unbound at 4 h, 1 µM ([14]; human serum albumin, read-out: PB): 0.028 to 0.03; t1/2 [18]: 7.4 h; half-life [19]: 100 to 200 h; half-life [9]: 8.9 h; fraction unbound at 4 h, 1 µM [20]: 0.02; fraction unbound at 4 h, 1 µM [21]: 0.08; clearance [12]: 2.9 mL/min/kg
CC(C)(O)c1cn(-c2ccc(-c3cc(F)c(CO)c(S(C)(=O)=O)c3)cc2)c(C(C)(C)c2ccccc2F)n1 | 160 | 14 | 13 | 130 | 15 | 81 | 28 | 68 | 12 | 43 | 
CC(C)(O)c1cn(-c2ccc(-c3cc(F)c(CO)c(S(C)(=O)=O)c3)cc2Cl)c(C(C)(C)c2c(Cl)cccc2Cl)n1 | 27 | 48 | 6 | 8 | 12 | 50 | 16 | 51 | 2 | 5 | 
